# Test results as given in ChEMBL document CHEMBL2146415, “Antibacterial activities of Groebke-Blackburn-Bienaymé-derived imidazo[1,2-a]pyridin-3-amines” (Bioorg Med Chem, 2012).
# Activity calls are given as the source filed them. No cut-off for these calls is given here.
# Experiments:
# Staphylococcus aureus [1] = test: Bacteriostatic activity against methicillin resistant Staphylococcus aureus ATCC 33591 by CLSI broth microdilution method; type: functional
# [2] = target: T1, Toll-like receptor 7 (Homo sapiens) (UniProt Q9NYK1); test: Antagonist activity at TLR7 expressed in HEK293 cells co-transfected with NF-kappaB/sAP gene assessed as inhibition of gardiquimod-induced NF-kappaB activation up to 250 uM by reporter gene assay; type: functional, cell-based
# T1 sequence (whole entry): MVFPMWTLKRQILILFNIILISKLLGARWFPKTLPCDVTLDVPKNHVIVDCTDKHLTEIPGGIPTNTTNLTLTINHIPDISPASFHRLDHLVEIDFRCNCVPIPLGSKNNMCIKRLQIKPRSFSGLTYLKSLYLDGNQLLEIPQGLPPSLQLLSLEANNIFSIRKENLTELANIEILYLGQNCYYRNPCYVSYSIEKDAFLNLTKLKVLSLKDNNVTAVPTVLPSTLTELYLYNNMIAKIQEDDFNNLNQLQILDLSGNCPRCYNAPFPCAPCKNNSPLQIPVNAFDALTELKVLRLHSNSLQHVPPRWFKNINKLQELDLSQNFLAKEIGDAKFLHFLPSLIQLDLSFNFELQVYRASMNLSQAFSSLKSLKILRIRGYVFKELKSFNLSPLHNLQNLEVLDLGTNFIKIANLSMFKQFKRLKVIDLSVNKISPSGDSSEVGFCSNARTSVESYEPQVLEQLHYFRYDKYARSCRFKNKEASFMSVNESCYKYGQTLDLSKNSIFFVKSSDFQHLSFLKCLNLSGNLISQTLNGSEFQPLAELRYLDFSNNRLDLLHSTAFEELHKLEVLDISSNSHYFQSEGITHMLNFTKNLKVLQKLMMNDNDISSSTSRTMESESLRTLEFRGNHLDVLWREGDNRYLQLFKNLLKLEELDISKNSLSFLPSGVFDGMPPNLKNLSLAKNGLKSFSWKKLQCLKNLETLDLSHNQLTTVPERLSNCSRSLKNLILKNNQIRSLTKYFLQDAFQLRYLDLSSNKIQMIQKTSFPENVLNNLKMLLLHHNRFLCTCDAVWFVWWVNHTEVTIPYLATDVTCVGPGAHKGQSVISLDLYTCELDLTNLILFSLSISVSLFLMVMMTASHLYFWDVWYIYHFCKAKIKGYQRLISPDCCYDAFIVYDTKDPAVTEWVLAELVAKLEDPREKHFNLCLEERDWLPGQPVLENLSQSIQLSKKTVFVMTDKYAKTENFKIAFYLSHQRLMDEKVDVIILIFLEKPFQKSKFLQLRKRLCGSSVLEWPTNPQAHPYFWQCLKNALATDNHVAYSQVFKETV
# [3] = target: T1, Toll-like receptor 7 (Homo sapiens); test: Agonist activity at human TLR7 expressed in HEK293 cells co-transfected with NF-kappaB/sAP gene assessed as induction of NF-kappaB activation up to 250 uM by reporter gene assay; type: functional, cell-based
# Staphylococcus aureus [4] = test: Bacteriostatic activity against wild type Staphylococcus aureus ATCC 13709 by CLSI broth microdilution method; type: functional
# Method in brief: (§1)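 MIC was determined by CLSI broth microdilution in non-cation-supplemented Mueller-Hinton broth, using OD600 0.5 cultures diluted 10-fold and 2-fold compound dilutions, overnight at 37°C, A600 read-out.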
# Staphylococcus aureus [5] = test: Bacteriostatic activity against wild type Staphylococcus aureus ATCC 13709 at 100 ug/mL by CLSI broth microdilution method; type: functional, organism-based
# Staphylococcus aureus [6] = test: Bactericidal activity against methicillin resistant Staphylococcus aureus ATCC 33591 by broth microdilution method; type: functional, organism-based
# Method in brief: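 MBC by microdilution subculture: 0.5 μL from each well of the parent MIC plate (MRSA ATCC 33591) diluted into 80 μL fresh Mueller-Hinton broth, incubated overnight at 37°C, absorbance read at 600 nm.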
# [7] = system: Staphylococcus epidermidis; test: Bacteriostatic activity against coagulase negative Staphylococcus epidermidis ATCC 35983 by CLSI broth microdilution method; type: functional; method in brief: as §1
# Streptococcus pyogenes = test: Bacteriostatic activity against Streptococcus pyogenes clinical isolate by CLSI broth microdilution method; type: functional; method in brief: as §1
# Escherichia coli = test: Antibacterial activity against Escherichia coli ATCC 9637 in presence of 6.6 ug/mL polymyxin B […]; type: functional, organism-based
# Method in brief: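 Broth microdilution per CLSI. Mid-log cultures in non-cation-supplemented Mueller-Hinton broth were adjusted to OD600 0.5, diluted 10-fold, and added to equal volumes of 2-fold serially diluted compound. Plates were sealed and incubated overnight at 37°C, then read at A600. MIC was the lowest concentration inhibiting growth. Reference antibiotics were run alongside.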
# [8] = Chemical stability in aqueous solution of the compound assessed as N-dealkylated compound formation after 2 weeks by LC-MS analysis; type: physicochemical; details: buffer, 336 h
SMILES,Activity [2],Activity [3],MIC (Staphylococcus aureus [4]),Activity (Staphylococcus aureus [5]),further results
c1ccc2c(-c3nc4ccccn4c3NC3CCCCC3)cccc2c1,inactive,inactive,7.81 µg/mL,–,MIC (Staphylococcus aureus [1]): 15.6 µg/mL
Cc1cccc(Cl)c1Nc1c(-c2c3ccccc3cc3ccccc23)nc2ccccn12,–,–,–,inactive,–
Nc1cccn2c(NC3CCCCC3)c(-c3c4ccccc4cc4ccccc34)nc12,–,–,15.6 µg/mL,–,–
COc1ccc(Nc2c(-c3c4ccccc4cc4ccccc34)nc3ccccn23)cc1,–,–,–,inactive,–
c1ccc2c(-c3nc4ccccn4c3NC34CC5CC(CC(C5)C3)C4)c3ccccc3cc2c1,–,–,15.6 µg/mL,–,–
CN(C)CCCNc1ccc2nc(-c3c4ccccc4cc4ccccc34)c(NC(C)(C)CC(C)(C)C)n2c1,–,–,3.91 µg/mL,–,–
CC(C)(C)CC(C)(C)Nc1c(-c2c3ccccc3cc3ccccc23)nc2ccccn12,–,–,3.91 µg/mL,–,MIC (Staphylococcus aureus [1]): 3.91 µg/mL; Activity (Staphylococcus aureus [6]): inactive
CCCCCCCCNc1c(-c2c3ccccc3cc3ccccc23)nc2ccccn12,–,–,7.81 µg/mL,–,–
CN(C)CCCNc1c2ccccc2c(-c2nc3ccccn3c2NC(C)(C)CC(C)(C)C)c2ccccc12,–,–,3.91 µg/mL,–,–
CC(C)(C)Nc1c(-c2cccc3ccccc23)nc2cnccn12,inactive,inactive,–,inactive,–
CC(C)(C)Nc1c(-c2c3ccccc3c(NCCCCCCCCN)c3ccccc23)nc2ccccn12,–,–,7.81 µg/mL,–,MIC (Staphylococcus aureus [1]): 15.6 µg/mL
C[Si](C)(C)CNc1c(-c2c3ccccc3cc3ccccc23)nc2ccccn12,–,–,15.6 µg/mL,–,–
CCCCNc1c(-c2c3ccccc3cc3ccccc23)nc2ccccn12,–,–,3.91 µg/mL,–,MIC (Staphylococcus aureus [1]): 7.81 µg/mL
c1ccc2c(-c3nc4ncccn4c3NC3CCCCC3)c3ccccc3cc2c1,–,–,15.6 µg/mL,–,–
CC(C)(C)Nc1c(-c2c3ccccc3cc3ccccc23)nc2ccccn12,inactive,inactive,3.91 µg/mL,–,MIC (Staphylococcus aureus [1]): 3.91 µg/mL; MIC [7]: 7.81 µg/mL; MIC (Streptococcus pyogenes): < 10 µg/mL; Activity (Staphylococcus aureus [6]): inactive; Activity (Escherichia coli): inactive
CCCC(C)Nc1c(-c2c3ccccc3cc3ccccc23)nc2ccccn12 (configuration not stated),–,–,7.81 µg/mL,–,MIC (Staphylococcus aureus [1]): 3.91 µg/mL
CC(C)(C)Nc1c(-c2c3ccccc3cc3ccccc23)nc2ccc(Br)cn12,–,–,15.6 µg/mL,–,–
O=C(Nc1c(-c2c3ccccc3cc3ccccc23)nc2ccccn12)C(F)(F)F,–,–,62.5 µg/mL,–,–

SMILES,Activity [2],Activity [3],MIC (Staphylococcus aureus [4]),Activity (Staphylococcus aureus [5]),further results
Clc1nccn2c(NC3CCCCC3)c(-c3c4ccccc4cc4ccccc34)nc12,–,–,–,inactive,–
c1ccc(CNc2c(-c3c4ccccc4cc4ccccc34)nc3cnccn23)cc1,inactive,inactive,–,inactive,–
c1ccc(CNc2c(Cc3ccccc3)nc3ccccn23)cc1,inactive,inactive,–,inactive,–
c1ccc(CNc2c(-c3c4ccccc4cc4ccccc34)nc3ccccn23)cc1,inactive,inactive,–,inactive,–
CC(C)Nc1c(-c2c3ccccc3cc3ccccc23)nc2ccccn12,–,–,15.6 µg/mL,–,MIC (Staphylococcus aureus [1]): 15.6 µg/mL
CC(C)(C)Nc1c(-c2cccc3ccccc23)nc2ccccn12,inactive,inactive,62.5 µg/mL,–,MIC (Staphylococcus aureus [1]): 31.2 µg/mL; MIC (Streptococcus pyogenes): < 10 µg/mL
CC(C)(C)CC(C)(C)Nc1c(-c2ccc(-c3ccccc3)cc2)nc2ccccn12,–,–,–,inactive,–
c1ccc2c(-c3nc4ccccn4c3NC3CCCCC3)c3ccccc3cc2c1,inactive,inactive,3.91 µg/mL,–,MIC (Staphylococcus aureus [1]): 3.91 µg/mL; MIC [7]: 7.81 µg/mL; MIC (Streptococcus pyogenes): < 10 µg/mL
c1ccc(-c2nc3ccccn3c2NC2CCCCC2)cc1,inactive,inactive,–,inactive,–
CC(C)(C)CC(C)(C)Nc1c(-c2c3ccccc3c(Cl)c3ccccc23)nc2ccccn12,–,–,7.81 µg/mL,–,–
CC(C)(C)Nc1c(-c2c3ccccc3cc3ccccc23)nc2ccc(NCCCCCCCCN)cn12,–,–,3.91 µg/mL,–,MIC (Staphylococcus aureus [1]): 7.81 µg/mL
CN(C)CCCNc1c2ccccc2c(-c2nc3ccccn3c2NC(C)(C)CC(C)(C)C)c2ccccc12.Cl,–,–,–,–,Stability [8]: Unstable
CC(C)(C)CC(C)(C)Nc1c(-c2cc3cccc4ccc5cccc2c5c43)nc2ccccn12,–,–,15.6 µg/mL,–,–
CN(C)CCCNc1ccc2nc(-c3c4ccccc4cc4ccccc34)c(NC(C)(C)CC(C)(C)C)n2c1.Cl,–,–,–,–,Stability [8]: Unstable
Nc1c(-c2c3ccccc3cc3ccccc23)nc2ccccn12,–,–,–,inactive,–
c1ccc(CNc2c(-c3ccccc3)nc3cnccn23)cc1,inactive,inactive,–,inactive,–
CCCCCCCCN(CCCCCCCC)c1c(-c2c3ccccc3cc3ccccc23)nc2ccccn12,–,–,31.2 µg/mL,–,–
CCCCCNc1c(-c2c3ccccc3cc3ccccc23)nc2ccccn12,–,–,3.91 µg/mL,–,MIC (Staphylococcus aureus [1]): 7.81 µg/mL

# Second part, led by results:
Activity [2],Activity [3],MIC (Staphylococcus aureus [4]),SMILES,Activity (Staphylococcus aureus [5]),further results
inactive,inactive,–,CC(C)(C)Nc1c(Cc2ccccc2)nc2cnccn12,inactive,–
inactive,inactive,–,c1ccc(Cc2nc3ccccn3c2NC2CCCCC2)cc1,inactive,–
inactive,inactive,–,CC(C)(C)Nc1c(-c2c3ccccc3cc3ccccc23)nc2cnccn12,inactive,–
inactive,inactive,–,c1ccc(CNc2c(Cc3ccccc3)nc3cnccn23)cc1,inactive,–
inactive,inactive,–,c1ccc(CNc2c(-c3ccccc3)nc3ccccn23)cc1,inactive,–
–,–,7.81 µg/mL,CC(C)(C)CC(C)(C)Nc1c(-c2cc3ccccc3c3ccccc23)nc2ccccn12,–,–
–,–,15.6 µg/mL,CC(C)(C)CC(C)(C)Nc1c(-c2c3ccccc3cc3ccccc23)nc2ccc(Br)cn12,–,–
inactive,inactive,7.81 µg/mL,c1ccc2c(-c3nc4cnccn4c3NC3CCCCC3)c3ccccc3cc2c1,–,–
–,–,7.81 µg/mL,CC(C)(C)Nc1c(-c2c3ccccc3c(Cl)c3ccccc23)nc2ccccn12,–,–
inactive,inactive,–,c1ccc(CNc2c(-c3cccc4ccccc34)nc3cnccn23)cc1,inactive,–
inactive,inactive,–,CC(C)(C)Nc1c(-c2ccccc2)nc2cnccn12,inactive,–
inactive,inactive,–,c1ccc(Cc2nc3cnccn3c2NC2CCCCC2)cc1,inactive,–
inactive,inactive,–,c1ccc(-c2nc3cnccn3c2NC2CCCCC2)cc1,inactive,–
inactive,inactive,15.6 µg/mL,c1ccc(CNc2c(-c3cccc4ccccc34)nc3ccccn23)cc1,–,–
inactive,inactive,–,CC(C)(C)Nc1c(Cc2ccccc2)nc2ccccn12,inactive,–
inactive,inactive,–,c1ccc2c(-c3nc4cnccn4c3NC3CCCCC3)cccc2c1,inactive,–
